Hits are enriched below; roughly 4.7% of the tested compounds scored in any of these assays.
ADAM17 inh: ADAM17 inhibitors, primary screen, biochemical, QFRET | actives 0.83% (n = 370,000) | inhibition, % at 6.95 µM | Disintegrin and metalloproteinase domain-containing protein 17 (Homo sapiens), P78536 | recombinant ADAM17, EDANS/DABCYL FRET peptide cleavage;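 active = inhibition above the mean of compounds lying between control limits plus 3 SD, set per campaign, cut at about 8.5% in these data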;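 note: 0% = DMSO-only wells as the low control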
Target sequence (P78536 215-824 limits assumed): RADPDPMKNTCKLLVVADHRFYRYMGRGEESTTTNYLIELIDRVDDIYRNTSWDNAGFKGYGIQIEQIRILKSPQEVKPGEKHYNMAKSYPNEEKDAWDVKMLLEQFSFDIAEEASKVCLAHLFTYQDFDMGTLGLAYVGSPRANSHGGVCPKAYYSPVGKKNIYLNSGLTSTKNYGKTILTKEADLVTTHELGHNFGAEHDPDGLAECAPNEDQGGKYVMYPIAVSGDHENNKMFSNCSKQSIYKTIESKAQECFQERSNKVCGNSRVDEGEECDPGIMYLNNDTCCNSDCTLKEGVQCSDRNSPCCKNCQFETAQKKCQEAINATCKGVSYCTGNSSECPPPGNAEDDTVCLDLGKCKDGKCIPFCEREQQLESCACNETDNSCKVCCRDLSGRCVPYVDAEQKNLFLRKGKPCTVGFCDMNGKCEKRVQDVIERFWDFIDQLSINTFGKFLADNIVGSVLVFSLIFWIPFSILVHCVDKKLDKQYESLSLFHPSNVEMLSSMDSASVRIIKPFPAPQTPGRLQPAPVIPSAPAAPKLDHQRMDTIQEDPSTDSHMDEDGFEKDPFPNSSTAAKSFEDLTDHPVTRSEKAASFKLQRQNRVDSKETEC
ADAM10 inh: human ADAM10 inhibitors, primary screen, biochemical, QFRET, HTS; recombinant ADAM10, EDANS/DABCYL FRET peptide cleavage, 3 h; inhibition, % at 7 µM; actives 0.62% (n = 370,000); AID 720582, 2013;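 active = inhibition above a per-campaign cutoff equal to the mean of compounds falling between control-based bounds plus 3 SD, cut at about 20% in these data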;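 note: 0% = DMSO wells while the 100% control is not disclosed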
SKN-1 block: suppressors of acrylamide-induced Pgst-4::GFP reporter in worms, primary screen, SKN-1 inhibitor project, whole organism, uHTS, GFP/RFP fluorescence ratio, strain VP596. C. elegans VP596 Pgst-4::GFP/RFP ratio, 24 h. actives 0.49% (n = 360,000). inhibition, % at 21.8 µM;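 active = interference check ratio from 0.5 to 1.5 plus GFP to RFP signal ratio inhibition reaching or exceeding a fixed threshold, cut at about 30% in these data, passing the limit was not always enough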
MPTP inh: mitochondrial permeability transition pore inhibitors, primary screen, biochemical, isolated mouse mitochondria, absorbance | Ca2+ swelling absorbance, 30 min | inhibition, % at 10 µM | actives 1.4% (n = 360,000) | AID 602449, 2012;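 active = inhibition of 50% or more, scaled per plate between neutral and stimulator controls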;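 note: 0% = DMSO wells given calcium and 100% = 1 mM EGTA wells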
GRIN3A LBD mod: binders of NR3A ligand-binding domain, primary screen, biophysical, differential scanning fluorimetry, uHTS. NR3A LBD differential scanning fluorimetry, Tm shift; 0% = protein alone, 100% = glycine-bound protein. Tm shift relative to glycine control, % at 25 µM. actives 2.5% (n = 340,000). AID 1259313, 2017;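 active = melting temperature shift of at least 10% of the positive control shift, at one fixed dose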
MT1-MMP act inh: blockers of MT1-MMP proenzyme processing, primary screen, HT1080 RFP-PRO-GFP cells, GFP/RFP fluorescence | actives 0.061% (n = 360,000) | GFP/RFP ratio fluorescence, overnight; percent of plate control window, DMSO zero | Matrix metalloproteinase-14 (Homo sapiens), P50281 | GFP/RFP ratio change, % at 20 µM;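 active = GFP/RFP ratio change of at least 30% with cell ATP level not reduced by more than half and red fluorescence within 50% of control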
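Test system: HT1080 RFP-PRO-GFP cells; Benchmarks: DMSO and RFP-L50D-GFP cell wells; Timing: cells overnight before dosing, compound overnight, 37 °C, 5% CO2; Compound: one 20 µM compound dose with 1% DMSO; Read-out: GFP/RFP fluorescence ratio.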
* = called active by the depositor; i = inactive; . = no result shown.

SMILES | ADAM17 inh | ADAM10 inh | SKN-1 block | MPTP inh | GRIN3A LBD mod | MT1-MMP act inh
COc1cc(/C=N/NC(=O)c2ccc3nc[nH]c3c2)ccc1O | -1 | -2 | -5 | 2 | 26* | 0
NS(=O)(=O)c1ccc(NC(=O)COC(=O)c2cn(-c3ccccc3)nc2-c2ccccc2)cc1 | -3 | 0 | -5 | 2 | 22* | 18
Fc1cccc(C2NN=C(c3ccccc3)S2)c1 (stereo not drawn) | -1 | -6 | 31 | -1 | 34* | -3
COc1cc(C(=S)N2CCCC2)ccc1OS(=O)(=O)c1ccc(NC(C)=O)cc1 | 0 | 1 | 1 | 0 | 20* | 1
COc1ccc2c(c1)CCC1(C)CC(=O)C(Br)=C21 (stereo not drawn) | i | i | 16 | -1 | . | -5
CC1(C(=O)N2CCCCC2)CCN1C(=O)c1ccccc1CCc1ccccc1 (stereo not drawn) | -2 | -8 | 1 | 2 | . | -3
C/C(=N/Nc1ccc([N+](=O)[O-])cc1)c1c[nH]c2ccccc12 | 6 | 18 | 1 | 5 | 29* | -62
Cc1cc(NC(=O)c2ccc(NC(=O)C3CCCO3)cc2)ccc1Br (stereo not drawn) | -4 | 4 | 3 | 0 | 11* | 2
CC1CCCCN1C(=O)CSc1nc2ncccc2[nH]1 (stereo not drawn) | -5 | -7 | 3 | 1 | 1 | -2
CN(C)CCN(Cc1ccco1)S(=O)(=O)c1ccc(-c2ccc(=O)[nH]n2)s1 | -8 | 3 | 21 | 0 | 14* | -5
Brc1ccc(-c2nnc(-c3ccccc3Br)o2)cc1 | 4 | 4 | 65* | 2 | -32 | 0
Cc1ccc(C(=O)NNC(=O)C2CCN(C(=O)OC(C)(C)C)CC2)cc1 | 1 | -2 | -5 | 0 | 30* | 3
Cc1nc(C(=O)NNC(=O)Nc2ccccc2)cs1 | -4 | -1 | -10 | 3 | 2 | 2
COc1ccc(S(=O)(=O)N2CCc3ccccc3C2)cc1C(=O)O | 1 | -1 | 17 | 0 | 1 | 0
COC(=O)c1ccc(CC2(C)C(=O)Nc3ccc(-c4cccc(C(F)(F)F)c4)cc32)o1 (stereo not drawn) | 6 | 17 | 39* | 2 | . | 3
Cc1oc(-c2ccc(Cl)cc2)nc1CN1CCC(C(=O)N2CCc3ccccc3C2)CC1 | . | . | -2 | 10 | 1 | 8
CN(Cc1ccccc1)C(=O)c1ccc(NC(=O)Cc2ccc(NC(=O)C3CCCN(C(=O)C4CCC4)C3)cc2)cc1 (stereo not drawn) | 0 | 2 | 10 | -1 | -1 | 2
CC(=O)NC1C(=O)N(CC(C)C)c2ccccc21 (stereo not drawn) | -6 | -7 | 6 | 0 | 4 | 3
O=C(/C=C\c1ccccc1)Nc1ccc(NC(=O)c2ccco2)cc1 | 2 | -5 | 6 | -1 | 25* | 5
O=C(CC(Nc1ccccc1)C(=O)O)c1ccccc1 (stereo not drawn) | -3 | 2 | 18 | -1 | 36* | -13
Oc1cccc(-c2nc3c4c(ncn3n2)-c2ccccc2CC42CCCC2)c1 | -4 | 0 | 6 | 11 | 37* | -19
Cc1c(C(=O)OCC(=O)Nc2ccc(S(N)(=O)=O)cc2)oc2c1ccc1ccccc12 | -1 | -21 | 8 | 0 | 18* | -1
COC(=O)C1=C(C)NC(=O)/C1=C\N(C)C | -13 | -27 | 39* | -2 | 1 | -6
O=C(NCCO)/C(=C/c1ccc2c(c1)OCO2)NC(=O)c1ccc(Br)cc1 | 0 | 6 | -5 | 0 | -1 | 1
CC(=O)Nc1ccc(Nc2cc(C)c3ccccc3n2)cc1 | 0 | -5 | 8 | 2 | 13* | -1
SMILES | ADAM17 inh | ADAM10 inh | SKN-1 block | MPTP inh | GRIN3A LBD mod | MT1-MMP act inh
O=C(O)CN1C(=O)c2ccc(Oc3ccc([N+](=O)[O-])cc3)cc2C1=O | -1 | 4 | 0 | -1 | 0 | -2
COCCn1c(SCC(=O)Nc2cccc(C)c2)nnc1C(C)C | -2 | 1 | 37* | 1 | -4 | 3
COc1ccc(-c2oc(=O)c3cc(OC)c(OC)cc3c2C#CC2(O)CCCCC2)cc1 | -4 | -11 | 11 | -1 | 13* | 4
O=C(CN(Cc1ccco1)C(=O)CCC(=O)Nc1nccs1)NCc1ccccc1 | 0 | 3 | -7 | -1 | -5 | 0
Cc1ccc(Nc2nc3c(s2)CCC3)c(C)c1 | 1 | -5 | 6 | 2 | 1 | -7
COc1ccc(-c2ccnc(SCC(=O)c3ccc(OC)c(OC)c3)n2)cc1 | 3 | 5 | -8 | 0 | 14* | 0
COc1ccc(CCNC(=O)C2(C)CCC(=O)N2CCC(C)C)cc1OC (stereo not drawn) | 0 | -5 | 10 | -2 | -2 | 1
COc1ccc(NS(=O)(=O)c2ccc(S(=O)(=O)N3CCOCC3)cc2)cc1 | -1 | 4 | 0 | -3 | 2 | 3
c1ccc(-c2cn3c(n2)-c2ccccc2C3)cc1 | -12 | -30 | 24 | 2 | 13* | -3
COC(=O)C1=C(C)N(c2ccc(OC)c(OC)c2)C(=O)/C1=C\c1ccco1 | -6 | -5 | 8 | 0 | -1 | 2
Cc1ccc(-c2csc(NC(=O)COc3ccc(N(C)S(=O)(=O)c4ccc(C)cc4)cc3)n2)cc1 | -1 | 0 | 21 | 0 | -2 | -13
CC(=O)Nc1ccc(NC(=O)c2ccc(NS(=O)(=O)c3cc(C(C)(C)C)ccc3C)cc2)cc1 | 0 | -3 | 12 | 4 | 17* | 1
CCOc1cc(/C=C2/C(=O)ON=C2C)ccc1OCc1ccccc1 | -5 | -11 | . | . | 26* | .
Oc1ccc(C=NNC(=S)Nc2ccccc2)nc1 | -14 | -53 | 45* | 1 | . | 6
Cc1cnc(NC(=O)CC(C)c2ccccc2)s1 (stereo not drawn) | 1 | 2 | 35* | 1 | -2 | -6
CS(=O)(=O)c1nsc2nc(=O)c(/C=C3\C=Nc4ccccc43)c(N)n12 | -5 | -6 | -12 | 4 | 39* | 1
COc1ccccc1NC(=O)C1=C(C)Nc2nc(-c3cccs3)nn2C1c1cccc(O)c1 (stereo not drawn) | 3 | 4 | 1 | 2 | -3 | 3
COc1cccc(CNC(=O)CCCn2ccc3cc(S(=O)(=O)N4CCCC4)ccc32)c1 | 1 | 5 | 7 | -2 | -1 | 3
O=C(O)c1cc(C(=O)O)cc(-c2ccc(/C=c3/sc4nc5ccccc5n4c3=O)o2)c1 | . | . | . | . | 10* | .

High-throughput results deposited in PubChem BioAssay by several laboratories.
